Source: ChEMBL document CHEMBL3352164, “Discovery of N-(2,4-di-tert-butyl-5-hydroxyphenyl)-4-oxo-1,4-dihydroquinoline-3-carboxamide (VX-770, ivacaftor), a potent and orally bioavailable CFTR potentiator” (J Med Chem, 2014)
pEC50, pIC50: −log10 of the molar value. One block for each molecule: values may come before it.

Columns and labels:
[1] = target: Cystic fibrosis transmembrane conductance regulator (Homo sapiens, UniProt P13569, F508DEL); experiment: Potentiation of human CFTR F508del mutant expressed in mouse NIH-3T3 cells after 30 mins by fluorescent voltage sensing optical assay; type: cell-based, NIH3T3
Chain of Cystic fibrosis transmembrane conductance regulator (P13569 as listed by the source): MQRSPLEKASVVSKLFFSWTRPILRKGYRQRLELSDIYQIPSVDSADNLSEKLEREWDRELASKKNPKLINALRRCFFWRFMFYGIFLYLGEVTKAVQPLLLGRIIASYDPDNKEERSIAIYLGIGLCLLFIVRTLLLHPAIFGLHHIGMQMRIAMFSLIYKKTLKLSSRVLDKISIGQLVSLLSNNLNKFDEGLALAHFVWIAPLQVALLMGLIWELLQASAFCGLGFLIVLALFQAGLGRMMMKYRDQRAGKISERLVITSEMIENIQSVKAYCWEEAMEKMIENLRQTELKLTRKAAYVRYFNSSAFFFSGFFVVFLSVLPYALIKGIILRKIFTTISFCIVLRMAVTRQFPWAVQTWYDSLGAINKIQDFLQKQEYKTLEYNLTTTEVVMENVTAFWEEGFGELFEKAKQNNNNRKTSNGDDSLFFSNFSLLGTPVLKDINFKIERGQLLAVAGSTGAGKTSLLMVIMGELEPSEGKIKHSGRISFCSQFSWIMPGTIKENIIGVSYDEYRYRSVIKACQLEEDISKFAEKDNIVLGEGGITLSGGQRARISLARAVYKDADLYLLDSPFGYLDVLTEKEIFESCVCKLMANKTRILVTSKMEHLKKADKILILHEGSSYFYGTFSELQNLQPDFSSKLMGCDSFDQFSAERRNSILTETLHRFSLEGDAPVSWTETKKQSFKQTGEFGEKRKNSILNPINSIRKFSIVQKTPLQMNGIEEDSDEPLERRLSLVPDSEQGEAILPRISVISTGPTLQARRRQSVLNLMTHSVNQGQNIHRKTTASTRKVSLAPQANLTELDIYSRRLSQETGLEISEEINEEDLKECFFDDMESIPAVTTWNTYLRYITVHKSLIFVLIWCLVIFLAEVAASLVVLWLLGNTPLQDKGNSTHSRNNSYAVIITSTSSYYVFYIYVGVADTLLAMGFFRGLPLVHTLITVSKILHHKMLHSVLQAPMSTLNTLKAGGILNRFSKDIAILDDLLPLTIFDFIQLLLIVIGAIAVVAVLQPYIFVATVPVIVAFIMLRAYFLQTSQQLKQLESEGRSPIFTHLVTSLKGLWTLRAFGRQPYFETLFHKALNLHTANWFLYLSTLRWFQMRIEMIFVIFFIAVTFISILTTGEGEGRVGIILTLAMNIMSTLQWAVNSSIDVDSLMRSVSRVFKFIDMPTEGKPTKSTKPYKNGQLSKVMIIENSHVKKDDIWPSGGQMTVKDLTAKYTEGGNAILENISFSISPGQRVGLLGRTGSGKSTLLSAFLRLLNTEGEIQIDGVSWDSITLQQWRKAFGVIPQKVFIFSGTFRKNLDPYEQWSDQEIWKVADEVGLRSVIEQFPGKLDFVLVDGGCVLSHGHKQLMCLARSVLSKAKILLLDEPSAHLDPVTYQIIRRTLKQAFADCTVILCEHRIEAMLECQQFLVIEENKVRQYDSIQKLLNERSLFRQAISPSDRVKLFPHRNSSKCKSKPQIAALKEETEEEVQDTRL
Procedure, shortened: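 NIH-3T3 fibroblasts stably expressing human F508del-CFTR were held 16–24 h at 27 °C to correct misfolding. Cells were washed in NaCl/HEPES bath, pH 7.4, then loaded with voltage-sensing dyes plus compound for 30 min at room temperature. Cl−-free bath with forskolin was added once, and membrane potential change was read by fluorescence. EC50 is mean ± SD of at least three determinations.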

[2] = test system: Cystic fibrosis transmembrane conductance regulator (Homo sapiens), P13569 [F508del]; experiment: Potentiation of human CFTR F508del mutant expressed in mouse NIH-3T3 cells at 30 uM after 30 mins by fluorescent voltage sensing optical assay relative to VRT-532; type: cell-based; settings: NIH3T3
Chain of Cystic fibrosis transmembrane conductance regulator (Homo sapiens), P13569 [F508del] (P13569 as listed by the source): as above
Procedure, shortened: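 Same F508del-CFTR NIH-3T3 membrane-potential assay: 27 °C correction for 16–24 h, dye plus compound for 30 min at room temperature, then forskolin in Cl−-free bath. Compounds below 50% activity at 30 μM were not titrated. Their response at 30 μM is given as % of VRT-532.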

[3] = AUC (0 to infinity) in Sprague-Dawley rat at 2.49 mg/kg, iv; type: ADME, organism-based; set-up: time infinity, dose 2.49 mg/kg, route intravenous; settings: plasma
Procedure, shortened: (§1)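 Male Sprague−Dawley rats, n = 3/group, single iv dose in dimethyl isosorbide/ethanol/PEG400/D5W (10%/15%/35%/40%) at 1 mL/kg. Carotid cannula blood at predose, 5, 15, 30, 45 min and 1, 2, 4, 6, 8, 12, 24, 36, 48 h. Plasma levels by LC/MS/MS (LLOQ 1 ng/mL, linear 1–2500 ng/mL). Noncompartmental analysis of mean profiles using measured doses.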

[4] = Clearance in Sprague-Dawley rat at 2.49 mg/kg, iv; type: ADME, organism-based; set-up: dose 2.49 mg/kg, route intravenous; settings: in vivo
Procedure, shortened: (§2)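 Animals (n = 3/group; male mouse, Sprague-Dawley rat, beagle dog, cynomolgus monkey) got a single iv dose in dimethyl isosorbide/ethanol/PEG400/D5W (10%/15%/35%/40%) at 1 mL/kg. Heparinized blood was drawn via an indwelling carotid cannula from predose to 48 h. Plasma was assayed by LC/MS/MS (LLOQ 1 ng/mL, linear 1–2500 ng/mL). Parameters came from noncompartmental analysis of mean profiles using measured doses.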

[5] = Half life in Sprague-Dawley rat at 2.49 mg/kg, iv; type: ADME, organism-based; set-up: dose 2.49 mg/kg, route intravenous; settings: in vivo; procedure, shortened: as §2
[6] = Volume of distribution at steady state in Sprague-Dawley rat at 2.49 mg/kg, iv; type: ADME, organism-based; set-up: dose 2.49 mg/kg, route intravenous; settings: in vivo, read-out: Vdss; procedure, shortened: as §2
[7] = AUC (0 to infinity) in Sprague-Dawley rat at 1.29 mg/kg, iv; type: ADME, organism-based; set-up: dose 1.29 mg/kg, route intravenous, time infinity; settings: plasma; procedure, shortened: as §1
[8] = Clearance in Sprague-Dawley rat at 1.29 mg/kg, iv; type: ADME, organism-based; set-up: dose 1.29 mg/kg, route intravenous; settings: in vivo; procedure, shortened: as §2
[9] = Half life in Sprague-Dawley rat at 1.29 mg/kg, iv; type: ADME, organism-based; set-up: dose 1.29 mg/kg, route intravenous; settings: in vivo; procedure, shortened: as §2
[10] = Volume of distribution at steady state in Sprague-Dawley rat at 1.29 mg/kg, iv; type: ADME, organism-based; set-up: dose 1.29 mg/kg, route intravenous; settings: in vivo, read-out: Vdss; procedure, shortened: as §2
Cytochrome P450 2E1 = Cytochrome P450 2E1 (Homo sapiens, UniProt P05181); experiment: Inhibition of CYP2E1 (unknown origin); type: ADME
Chain of Cytochrome P450 2E1 (P05181 whole entry): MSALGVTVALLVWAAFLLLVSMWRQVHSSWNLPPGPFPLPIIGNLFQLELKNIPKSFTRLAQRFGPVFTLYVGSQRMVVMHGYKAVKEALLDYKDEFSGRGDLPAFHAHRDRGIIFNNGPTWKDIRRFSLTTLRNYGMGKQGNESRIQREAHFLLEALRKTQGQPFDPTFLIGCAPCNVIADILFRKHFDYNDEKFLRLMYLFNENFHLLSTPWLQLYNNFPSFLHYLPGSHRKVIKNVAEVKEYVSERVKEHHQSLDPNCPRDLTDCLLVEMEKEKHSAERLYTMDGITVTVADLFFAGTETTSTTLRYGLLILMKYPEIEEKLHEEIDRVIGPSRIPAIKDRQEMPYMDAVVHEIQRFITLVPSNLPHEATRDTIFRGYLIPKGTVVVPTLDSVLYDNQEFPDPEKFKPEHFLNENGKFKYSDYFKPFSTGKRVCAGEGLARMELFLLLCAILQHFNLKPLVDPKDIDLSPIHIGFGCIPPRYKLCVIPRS

[11] = Clearance in mouse at 3 mg/kg, iv; type: ADME, organism-based; set-up: dose 3 mg/kg, route intravenous; settings: in vivo; procedure, shortened: as §2
[12] = Half life in mouse at 3 mg/kg, iv; type: ADME, organism-based; set-up: dose 3 mg/kg, route intravenous; settings: in vivo; procedure, shortened: as §2
[13] = Volume of distribution at steady state in mouse at 3 mg/kg, iv; type: ADME, organism-based; set-up: dose 3 mg/kg, route intravenous; settings: in vivo, read-out: Vdss; procedure, shortened: as §2
[14] = Half life in beagle dog at 0.9 mg/kg, iv; type: ADME, organism-based, Canis lupus familiaris; set-up: dose 0.9 mg/kg, route intravenous; settings: in vivo; procedure, shortened: as §2
[15] = Volume of distribution at steady state in beagle dog at 0.9 mg/kg, iv; type: ADME, organism-based, Canis lupus familiaris; set-up: dose 0.9 mg/kg, route intravenous; settings: in vivo, read-out: Vdss; procedure, shortened: as §2
[16] = Clearance in Cynomolgus monkey at 0.8 mg/kg, iv; type: ADME, organism-based, Macaca fascicularis; set-up: dose 0.8 mg/kg, route intravenous; settings: in vivo; procedure, shortened: as §2
[17] = Half life in Cynomolgus monkey at 0.8 mg/kg, iv; type: ADME, organism-based, Macaca fascicularis; set-up: dose 0.8 mg/kg, route intravenous; settings: in vivo; procedure, shortened: as §2
[18] = Volume of distribution at steady state in Cynomolgus monkey at 0.8 mg/kg, iv; type: ADME, organism-based, Macaca fascicularis; set-up: dose 0.8 mg/kg, route intravenous; settings: in vivo, read-out: Vdss; procedure, shortened: as §2
[19] = AUC (0 to infinity) in Sprague-Dawley rat at 3 mg/kg, po; type: ADME, organism-based; set-up: time infinity, dose 3 mg/kg, route oral; settings: plasma
Procedure, shortened: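 Single oral dose, n = 3/group. Heparinized carotid-cannula blood was sampled at predose, 0.25, 0.5, 1, 1.5, 2, 4, 8, 12 and 24 h. Plasma levels were measured by LC/MS/MS (LLOQ 1 ng/mL). AUC and bioavailability were derived by noncompartmental analysis of mean concentration–time profiles against the iv arm.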

Canis familiaris [20] = experiment: Oral bioavailability in beagle dog at 3.8 mg/kg; settings: in vivo
Canis familiaris [21] = experiment: AUC (0 to infinity) in beagle dog at 3.8 mg/kg, po; settings: in vivo

pEC50 [1]: 5.25
Structure (SMILES): O=C(Nc1ccc2cn[nH]c2c1)c1c[nH]c2ccccc2c1=O

Activity [2]: 21%
Structure (SMILES): O=C1Cc2ccc(NC(=O)c3c[nH]c4ccccc4c3=O)cc2N1

Activity [2]: 20%
Structure (SMILES): CC(C)(C)c1ccc(NC(=O)c2c[nH]c3ccccc3c2=O)cc1CN

pEC50 [1]: 5.68
Structure (SMILES): O=C(c1c[nH]c2ccccc2c1=O)N(Cc1ccccc1)Cc1ccccc1

pEC50 [1]: 7.00
Structure (SMILES): CC(C)(C)c1ccc(NC(=O)c2c[nH]c3ccccc3c2=O)cc1F

Activity [2]: 8%
Structure (SMILES): O=C(Nc1cnc2ccccc2c1O)c1ccc2cc[nH]c2c1

Activity [2]: 37%
Structure (SMILES): Cn1cc(C(=O)N(Cc2ccccc2)Cc2ccccc2)c(=O)c2ccccc21

pEC50 [1]: 5.19
Structure (SMILES): Cn1ccc2ccc(NC(=O)c3c[nH]c4ccccc4c3=O)cc21

pEC50 [1]: 5.46
Structure (SMILES): O=C(c1ccc2ccccc2c1O)N(Cc1ccccc1)Cc1ccccc1

Activity [2]: 2%
Structure (SMILES): O=C(c1cnccc1O)N(Cc1ccccc1)Cc1ccccc1

Activity [2]: 13%
Structure (SMILES): CC(C)(C)c1ccc(NC(=O)c2c[nH]c3ccccc3c2=O)cc1C(=O)O

pEC50 [1]: 7.70
Structure (SMILES): CCc1cc2cc[nH]c2cc1NC(=O)c1c[nH]c2ccccc2c1=O

pEC50 [1]: 4.80
Structure (SMILES): O=C(c1cnc2ccccc2c1)N(Cc1ccccc1)Cc1ccccc1

pEC50 [1]: 6.52
Structure (SMILES): CC(C)c1ccc(NC(=O)c2c[nH]c3ccccc3c2=O)cc1N

pEC50 [1]: 7.96
AUC(0-inf) [3]: 2640 ng·h/mL
clearance [4]: 15.8 mL/min/kg
half-life [5]: 174 min
Vd [6]: 3.3 L/kg
Structure (SMILES): CC(C)(C)c1cc2cc[nH]c2cc1NC(=O)c1c[nH]c2ccccc2c1=O

pEC50 [1]: 8.52
AUC(0-inf) [7]: 260 ng·h/mL
clearance [8]: 85.6 mL/min/kg
half-life [9]: 42 min
Vd [10]: 2.9 L/kg
Structure (SMILES): CC(C)(C)c1ccc(NC(=O)c2c[nH]c3ccccc3c2=O)cc1O

pEC50 [1]: 6.10
Structure (SMILES): O=C(Nc1ccc2ccccc2c1)c1c[nH]c2ccccc2c1=O

pEC50 [1]: 5.16
Structure (SMILES): Nc1cccc(NC(=O)c2c[nH]c3ccccc3c2=O)c1

pEC50 [1]: 8.52
pIC50 (Cytochrome P450 2E1): < 4.70
clearance [11]: 20 mL/min/kg
half-life [12]: 78 min
Vd [13]: 2.8 L/kg
half-life [14]: 780 min
Vd [15]: 0.7 L/kg
clearance [16]: 7.4 mL/min/kg
half-life [17]: 402 min
Vd [18]: 2.2 L/kg
AUC(0-inf) [19]: 4800 ng·h/mL
F (Canis familiaris [20]): 43%
AUC (Canis familiaris [21]): 13.5 µg·h/mL
Structure (SMILES): CC(C)(C)c1cc(C(C)(C)C)c(NC(=O)c2c[nH]c3ccccc3c2=O)cc1O [IVACAFTOR]

pEC50 [1]: 7.00
Structure (SMILES): CC(C)(C)c1ccc(NC(=O)c2c[nH]c3ccccc3c2=O)cc1

pEC50 [1]: 6.40
Structure (SMILES): O=C(Nc1ccc2c(c1)NCC2)c1c[nH]c2ccccc2c1=O

pEC50 [1]: 5.82
Structure (SMILES): CCc1cccc(CC)c1NC(=O)c1c[nH]c2ccccc2c1=O

pEC50 [1]: 5.21
Structure (SMILES): O=C(Nc1ccc2[nH]ccc2c1)c1c[nH]c2ccccc2c1=O

pEC50 [1]: 6.70
Structure (SMILES): CCc1ccccc1NC(=O)c1c[nH]c2ccccc2c1=O
